Experimental data as given in publication PMC8561282 (Haematologica, 2021).
Entries after “also recorded” stand apart in the source; their conditions may differ.

Key:
[1] = test system: pentose phosphate pathway; assay: 1,2,3-13C3-glucose tracing; format: cell-based, mouse
Summary of the method: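 Red cells from wild-type, humanized band 3, HA Del (lacking residues 1-11) and BS KO (lacking residues 12-23) mice were stimulated with methylene blue and incubated with 1,2,3-13C3-glucose at 37 °C for 1 h. In rescue arms, cells were preincubated with recombinant band 3 N-terminal peptide (residues 1-56). The read-out was the ratio of lactate isotopologues +3 (glycolysis) and +2 (pentose phosphate pathway), measured by UHPLC-MS.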

[2] = test system: RBC from WT, HuB3, HA Del and BS KO mice; assay: Glutathione oxidation; format: cell-based, mouse
[3] = test system: GAPDH; assay: 15N-HSQC NMR of band 3 peptide 1-56 upon titration of GAPDH; format: binding; conditions: 25 °C, 100 or 200 GAPDH (mM in text, μM in legend)
Summary of the method: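 15N-HSQC spectra of 15N-labelled recombinant band 3 peptide 1-56 were recorded at 25 °C on a 900 instrument using a standard sequence. Recombinant GAPDH (tetramer) was titrated at 0, 100 and 200 (units as printed are unreliable). Individual residue amide signals were followed across the titration.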

[4] = test system: RBC cytosol and membrane proteins; format: binding, human; conditions: part of macromolecular complexes with direct interactors
[5] = test system: pentose phosphate pathway; format: cell-based, human; conditions: RBC lysates, 1,2,3-13C3-glucose 5 mM, 37 °C, 1 h, methylene blue; recombinant peptide
Summary of the method: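 Red cell lysates came from the band 3 Neapolis subject (AE1 residues 1-11 absent) and from healthy donors (n=3). Lysates were incubated with 1,2,3-13C3-glucose at 37 °C for 1 h under methylene blue stimulation, with or without recombinant N-terminal band 3 peptide (residues 1-56). Isotopologues were measured by UHPLC-MS to assess pentose phosphate pathway activation.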

[6] = recombinant peptide, 1,2,3-13C3-glucose, methylene blue

Molecule	Activation of the PPP, methylene blue stimulation, HA Del ([1]; 37 °C, 1 h, HA Del mouse RBC)	Glutathione oxidation with MB [2]	Y8 amide signal upon GAPDH titration [3]	Y46 amide signal upon GAPDH titration [3]	Candidate indirect interactors by pull-down followed by crosslinking [4]	PPP activation and glycolysis with peptide, all mouse strains ([1]; legend of Figure 1I, recombinant peptide, methylene blue)	PPP activation with peptide, BS KO mouse RBC [1, 6]	PPP activation with peptide, HA Del mouse RBC [1, 6]	Rescue of the deficit in PPP activation, band 3 Neapolis [5]
CN(C)c1ccc2nc3ccc(=[N+](C)C)cc-3sc2c1 [MB, methylene blue, reference compound]	ablated in HA Del mice	increased glutathione oxidation (GSSG/GSH ratios)							
AE11-56: recombinantly expressed peptide coding for amino acids 1-56 of the N-terminus of band 3 (AE1) (MEELQDDYEDMMEENLEQEEYEDPDIPESQMEEPAAHDTEATATDYHTTSHPGTHK; UniProt P02730 1-56, looked up, fragment)			near complete disappearance of the central Y8 amide	no chemical shift perturbations	peroxiredoxin 2,[51] peroxiredoxin 6, catalase, phosphofructokinase isoforms,[12] proteins 4.1 and 4.2, glucose phosphate isomerase, stomatin, adducin b, carbonic anhydrase 1, and 1-phosphatidylinositol 4,5-bisphosphate phosphodiesterase η-2	increased PPP activation and decreased glycolysis in HA Del mice and further exacerbated responses in all the other strains	higher basal levels and further increases in PPP activation by MB	the defect in PPP activation of HA Del mice was rescued	a defect that was corrected by rescue; also recorded: partially rescued in vitro
